Compound activity as filed in PubChem.
OX1R antag-1: blocks the human orexin 1 receptor. O43613. OX1R-expressing cells, FRET antagonist read-out. inhibition, % at 6.6 µM. 1.8% of 330,000 active; in the data active = inhibition mostly above about 38%, no sharp cut-off; inactive = mostly below about 40%;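 note: 0% = agonist challenge alone and 100% = reference antagonist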
Target sequence (O43613 whole entry, looked up): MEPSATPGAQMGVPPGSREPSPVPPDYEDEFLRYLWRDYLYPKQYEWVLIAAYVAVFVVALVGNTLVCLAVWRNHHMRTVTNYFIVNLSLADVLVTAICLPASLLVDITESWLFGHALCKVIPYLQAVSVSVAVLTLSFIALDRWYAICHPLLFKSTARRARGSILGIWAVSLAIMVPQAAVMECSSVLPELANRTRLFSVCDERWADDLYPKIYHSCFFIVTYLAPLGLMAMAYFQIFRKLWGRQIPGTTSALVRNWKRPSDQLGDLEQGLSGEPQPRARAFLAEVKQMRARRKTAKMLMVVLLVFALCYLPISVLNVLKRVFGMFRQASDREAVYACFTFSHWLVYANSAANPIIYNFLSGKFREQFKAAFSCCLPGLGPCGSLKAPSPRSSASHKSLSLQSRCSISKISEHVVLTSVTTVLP
TAAR1 antagonist: antagonists of human TAAR1; Q96RJ0; CHO RD-HGA16 TAAR1, Fluo-8 calcium fluorescence, antagonist; inhibition, % at 3 µM; 1.5% of 360,000 active; AID 624466;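 active = inhibition above a per-plate cutoff, the mean inhibition of test compounds on that plate plus 3 SD, cut at about 49% in these data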;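 note: 0% = DMSO plus EC80 beta-PEA response and 100% = DMSO alone without agonist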
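Test system: RD-HGA16 CHO cells with stable hTAAR1 and Gα16 / Probe or stimulus: EC80 β-phenethylamine stimulus / Times: seeding 17-24 h prior, 75-min 37 °C, 30-min RT dye loading / Detection: Fluo-8 calcium-sensitive fluorescence / Read-out basis: % inhibition scaled between DMSO and EC80 PEA controls / Repeats: singlicate, one well per test compound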
GalR3 antagonist: blocks the human galanin receptor 3 | O60755 | HEK293 GalR3-CNG cAMP membrane potential fluorescence; galR3 body fused to GalR1 C-terminus | inhibition, % at 3 µM | 0.44% of 360,000 active;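 active = inhibition above the screen-wide average plus 3 SD, cut at about 13% in these data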;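 note: forskolin and galanin both at EC90 stimulate the cells; cAMP rise reported by CNG channel membrane potential dye signal; 0% = forskolin plus galanin with DMSO and 100% = forskolin alone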
Target sequence (O60755 1-299 limits assumed): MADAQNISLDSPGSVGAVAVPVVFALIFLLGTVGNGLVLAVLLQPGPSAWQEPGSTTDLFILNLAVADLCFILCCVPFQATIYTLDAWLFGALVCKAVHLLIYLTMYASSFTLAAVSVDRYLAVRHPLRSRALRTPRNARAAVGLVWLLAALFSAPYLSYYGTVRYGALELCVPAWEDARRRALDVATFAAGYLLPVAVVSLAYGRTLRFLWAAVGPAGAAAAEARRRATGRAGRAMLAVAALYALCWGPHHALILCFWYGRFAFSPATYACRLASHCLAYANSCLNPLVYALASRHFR
CHO parental Ca: counter-screen: ATP calcium response change in parental CHO cells | parental CHO-K1, ATP-induced calcium, Fluo-8 fluorescence | inhibition, % at 5.6 µM | 0.63% of 330,000 active | AID 463079;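 active = inhibition above that plate's mean sample inhibition plus 3 SD, cut at about 26% in these data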;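 note: 0% = ATP-challenged DMSO wells and 100% = DMSO wells without ATP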
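Test system: untransfected parental CHO cell line. Compound: one dose, 5.6 µM nominal. Detection: intracellular calcium via Fluo-8 no-wash fluorescent dye. Measure: % inhibition. Benchmarks: ATP-challenged DMSO wells low, unchallenged DMSO wells high.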
OX1R antag-2: antagonists of human orexin 1 receptor; O43613; CHO/OX1R cells, Fluo-8 calcium fluorescence, orexin A; inhibition, % at 5 µM; 0.43% of 330,000 active;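 active = inhibition above its plate's threshold, mean inhibition of all tested compounds on the plate plus 3 SD, cut at about 37% in these data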;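 note: 0% = orexin A challenge wells and 100% = SB-334867-A antagonist wells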
TAAR1 agonist: human TAAR1 agonism | Q96RJ0 | 0.99% of 360,000 active | activation, % at 3 µM | CHO RD-HGA16 TAAR1, Fluo-8 calcium fluorescence; vehicle wells 0%, saturating PEA agonist 100%;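 active = activation above the mean activation of all test compounds in the run plus 3 SD, cut at about 38% in these data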
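Assay system – CHO-derived RD-HGA16 cells with stable Gα16 and human TAAR1 · Compound dosing – one-point dosing at 3 µM (nominal) · Incubation – 17-24 h seeding, 75 min 37 °C dye, 30 min RT · Measured by – kinetic Fluo-8 calcium fluorescence · Control set – DMSO vehicle as 0%, PEA at EC100 as 100% · Repeats – single well for each compound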
* = called active by the depositor; . = no result given. The list is not random: actives were taken first. Their share in the collection is about 4.3%.

SMILES	OX1R antag-1	TAAR1 antagonist	GalR3 antagonist	CHO parental Ca	OX1R antag-2	TAAR1 agonist
CCN(c1ccccc1)S(=O)(=O)c1ccc(Cl)c(NC(=O)CN2CCCCCC2)c1	86.8*	23.2	-6.6	72.9*	32.1	0.6
COC(=O)CCSc1cc(NCCOC(C)=O)c([N+](=O)[O-])c2nonc12	52.9*	1.9	9.3	2.5	-4.8	-0.4
COc1ccc(S(=O)(=O)N2CCC(C(=O)N[C@@H](C)C(=O)NCc3cccnc3)CC2)cc1	.	-19.5	1.3	.	.	0.3
Cc1cccc(C(=O)O/N=C2/CC3CCC2(C)C3(C)C)c1 (stereo not drawn)	12.6	-6.7	5.2	30.7*	-36.6	2.4
NC(=O)c1ccc(SCC(=O)OCC(=O)N2CCCC2=O)c([N+](=O)[O-])c1	66.6*	-16.5	-3.0	-3.7	-7.7	0.8
CC1(C(=O)N2CC3(CC(c4cccc([N+](=O)[O-])c4)=NO3)C[C@H]2C(=O)NCC(N)=O)CC1 (stereo partly drawn)	48.4*	7.7	-4.9	-2.4	-5.6	0.6
Cc1ccc(NC(=O)CN2C(=O)NC(C)(c3ccc(Cl)cc3)C2=O)cc1 (stereo not drawn)	8.4	20.7	-6.8	4.3	-8.8	41.1*
COc1ccc(S(=O)(=O)N2CCCc3nc(-c4ccccc4)ccc32)cc1	.	-3.8	-4.5	.	.	1.5
CC1CN(C2=NC(=O)/C(=C/c3ccncc3)S2)CC(C)O1 (stereo not drawn)	34.1*	-14.5	-4.0	-6.0	-5.5	0.9
O=C(COC(=O)c1ccc(O)cc1O)Nc1cccc2ccccc12	6.3	5.1	0.5	-11.6	-3.5	9.4
CC(=O)N1C(=O)C2(NCC(C)N2)c2ccccc21 (stereo not drawn)	.	-10.4	-5.5	.	.	3.6
CCOCCOC(=O)c1ccc(NC(=O)c2cc3ccccc3o2)cc1	.	-15.4	-2.3	.	.	4.5
CC1(C)C[C@H](O)[C@]2(CO)CC[C@]3(C)C(=CCC4[C@@]5(C)CC[C@H](O)C(C)(C)C5CC[C@]43C)[C@@H]2C1 (stereo partly drawn)	14.7	17.9	-1.2	-12.2	-6.4	19.3
COc1ccc(CN2C(=O)C(Cc3ccccc3)Nc3ncnc(N4CCc5ccccc5C4)c32)cc1 (stereo not drawn)	51.5	.	.	-23.4	-5.4	.
O=C(NC1(Cc2ccccc2)CCN(Cc2ccc(-c3ccccc3)cc2)C1=O)c1ccccc1 (stereo not drawn)	0.9	62.1*	-4.1	-14.8	-2.0	20.1
CC(C)S(=O)(=O)N1CCCC(c2cc(C(=O)Nc3ccc(F)c(Cl)c3)no2)C1 (stereo not drawn)	.	26.1	-5.7	.	.	8.5
COc1ccc(-c2cc(NC(C)=O)c3ncc(-c4ccc(OC)c(OC)c4)n3c2)c(OC)c1	.	-8.9	-4.2	.	.	-0.9
CN(C(=O)COc1ccccc1C(=O)NCCOc1ccccc1)c1ccccc1	80.0*	74.9*	5.4	92.3*	78.4*	16.4
CCOc1ccc(N=C2NC(=O)S/C2=C\c2ccc(N(C)C)cc2)cc1	7.7	56.6*	-5.4	4.8	7.9	24.1
COC(=O)C1=C(C)N(Cc2ccc(C(F)(F)F)cc2)C(=NCC2CC2)NC1c1ccccc1 (stereo not drawn)	.	44.5	-4.5	.	.	28.4
Cc1ccc(C2=NOC(C)(c3nnc(-c4cccc(Cl)c4)o3)C2)cc1 (stereo not drawn)	22.2	5.5	-0.9	-12.8	-26.1	1.9
COc1ccc(C2C(C)C(=O)C(C)C(c3ccc(OC)cc3)N2N=O)cc1 (stereo not drawn)	.	-9.5	-5.7	.	.	1.6
C=CCc1cccc2cc(C(=O)N(CC)CC)c(=O)oc12	1.7	105.5*	-1.4	-9.9	-15.1	1.8
NC(=O)C(CC(=O)O)NC(=O)[C@@H]1CCOc2c(I)cc([N+](=O)[O-])cc2C(=O)N[C@@H](CCC(=O)O)C(=O)N[C@@H](CO)C(=O)N1 (stereo partly drawn)	70.4*	.	.	-3.7	2.3	.
N#C/C(=C\c1c[nH]c2ccc(Br)cc12)c1ccccn1	82.5*	37.9	-11.2	-17.5	60.5*	11.4
SMILES	OX1R antag-1	TAAR1 antagonist	GalR3 antagonist	CHO parental Ca	OX1R antag-2	TAAR1 agonist
Cc1ccc(C(=O)Nc2ccc3nccnc3c2)cc1	45.8	13.0	-0.7	-22.2	-16.6	7.8
CCNc1ccc(C(=O)Nc2ccc3nc(C)sc3c2)cc1[N+](=O)[O-]	60.5*	14.4	2.6	-28.8	-25.1	0.2
COc1ccc(-c2nn(-c3ccccc3)cc2/C=N/NC(=O)c2ccc(Br)o2)cc1	0.1	61.0*	0.7	-25.5	-27.6	17.9
Cc1cc(N2CCNC[C@H]2C)ccc1N1CCN(Cc2ccccc2)[C@@H](C)C1	.	-2.2	-7.3	.	.	7.0
N#C/C(=C\c1c(F)cccc1Cl)c1nn(-c2ccccc2)c(-n2cccc2)c1C#N	36.0*	-8.2	-6.3	-19.3	-14.2	0.3
CS(=O)(=O)c1ccc2nc(NC(=O)Nc3cccc(Cl)c3)sc2c1	39.0*	24.3	-2.6	33.1*	36.5	19.7
O=C(Nc1cccc(C(F)(F)F)c1)C1CCN(S(=O)(=O)c2ccc(N3CCCC3=O)cc2)CC1	30.1	34.5	-4.4	73.3*	48.4*	8.7
CC(C)(C)NC(=O)C[C@H]1C[C@H](C(=O)N2CCOCC2)[C@@]2(CCC3CCCC3)c3[nH]c4cc(-c5ccco5)ccc4c3CCN2C1=O	4.8	.	.	-11.1	4.0	.
O=C(c1ccco1)N1CCN(C2c3ccccc3-c3ccccc32)CC1	21.0	-6.5	-7.2	-25.1	-24.8	5.7
Cc1onc(-c2ccccc2)c1C(=O)N1CCN(C(=O)C(=O)c2cccc(C(F)(F)F)c2)CC1	.	9.3	-4.7	.	.	4.4
COc1cc(OC)c(OC)cc1/C=C1\CC(C)C/C(=C\c2cc(OC)c(OC)cc2OC)C1=O (stereo not drawn)	9.1	51.3*	-8.6	-7.0	-3.1	11.1
COC(=O)NC1CC2C=CC1C1C=CC21 (stereo not drawn)	.	-6.2	-5.6	.	.	2.3
Cc1ccccc1NC(=O)CCS(=O)(=O)c1cccc2nonc12	55.0*	-12.7	3.1	-3.0	-14.0	2.6
CC(CC(=O)Nc1ccc(Cl)c([N+](=O)[O-])c1)c1ccccc1 (stereo not drawn)	90.8*	37.8	-3.8	60.3*	66.3*	4.0
CC(=O)Nc1cc2c3c(cccc3c1)-c1ccccc1-2	.	20.8	-0.2	.	.	4.1
Cc1ccc(Cn2c(=N)n(CC(O)COc3ccccc3)c3ccccc32)cc1 (stereo not drawn)	-7.2	-16.3	-11.7	41.2*	52.0*	13.0
CCOC(=O)Oc1ccc(/C=C2\N=C(C)OC2=O)cc1	13.4	-0.6	-11.5	-8.3	-16.3	-1.6
C=CCC[C@@H](Cc1ccc(F)cc1)C(=O)OC[C@H](Cc1c[nH]c2ccccc12)NC(=O)[C@@H](CC=C)CC(=O)N[C@H](CO)Cc1ccccc1	12.4	55.0*	-7.4	0.2	-9.0	14.5
